Activity calls are given as the source filed them. No cut-off for these calls is given here.
Assays:
[1] = tested on: PC-12; experiment: Cytotoxicity against rat PC12 cells assessed as cell viability by MTT assay relative to control; assay type: functional
[2] = Permeability of the compound by PAMPA; assay type: ADME; settings: read-out: permeability
Outline: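 PAMPA-BBB. Assay validated against 11 commercial drugs with reported permeability values.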

[3] = molecular target: T1, Amine oxidase [flavin-containing] A (Homo sapiens, UniProt P21397); experiment: Inhibition of human recombinant MAO-A by multimode plate reader assay
T1 sequence (P21397 whole entry): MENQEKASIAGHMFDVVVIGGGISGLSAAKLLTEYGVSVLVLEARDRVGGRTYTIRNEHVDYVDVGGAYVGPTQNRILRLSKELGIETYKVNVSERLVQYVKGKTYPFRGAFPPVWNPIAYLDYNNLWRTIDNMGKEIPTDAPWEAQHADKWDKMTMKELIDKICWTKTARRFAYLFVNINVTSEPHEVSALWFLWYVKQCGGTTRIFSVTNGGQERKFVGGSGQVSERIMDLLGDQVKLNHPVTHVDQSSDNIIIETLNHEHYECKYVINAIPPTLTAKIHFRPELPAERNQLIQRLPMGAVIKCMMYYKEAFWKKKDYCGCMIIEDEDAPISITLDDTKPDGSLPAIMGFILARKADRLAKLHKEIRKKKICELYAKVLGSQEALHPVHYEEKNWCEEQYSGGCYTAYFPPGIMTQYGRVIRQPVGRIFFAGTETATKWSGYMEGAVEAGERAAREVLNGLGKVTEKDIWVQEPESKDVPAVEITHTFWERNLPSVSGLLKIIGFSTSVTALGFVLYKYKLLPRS

[4] = molecular target: Acetylcholinesterase (Electrophorus electricus) (UniProt O42275); experiment: Mixed type inhibition of electric eel AChE assessed as decrease in Vmax by reciprocal Lineweaver-Burk plot analysis; settings: dose 0.5-2 µM
Chain of Acetylcholinesterase (Electrophorus electricus) (O42275 24-633 limits assumed): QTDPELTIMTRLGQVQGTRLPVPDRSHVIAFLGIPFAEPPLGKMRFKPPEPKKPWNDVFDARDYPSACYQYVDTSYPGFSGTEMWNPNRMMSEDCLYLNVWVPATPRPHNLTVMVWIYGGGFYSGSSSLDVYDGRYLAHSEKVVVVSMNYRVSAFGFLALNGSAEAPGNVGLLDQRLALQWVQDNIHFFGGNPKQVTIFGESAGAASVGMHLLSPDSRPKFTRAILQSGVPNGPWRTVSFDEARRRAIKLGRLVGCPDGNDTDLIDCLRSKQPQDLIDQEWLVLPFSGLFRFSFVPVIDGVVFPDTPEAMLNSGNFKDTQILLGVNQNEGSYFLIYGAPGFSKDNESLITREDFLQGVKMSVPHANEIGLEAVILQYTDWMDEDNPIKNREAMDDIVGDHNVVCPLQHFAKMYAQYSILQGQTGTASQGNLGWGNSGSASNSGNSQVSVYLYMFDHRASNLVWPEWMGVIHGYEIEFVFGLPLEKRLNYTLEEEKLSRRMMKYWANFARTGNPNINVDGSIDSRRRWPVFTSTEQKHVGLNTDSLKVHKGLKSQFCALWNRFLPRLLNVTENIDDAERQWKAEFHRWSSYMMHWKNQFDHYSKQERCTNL

[5] = Metal chelating activity assessed as compound-Al3+ complex formation by measuring maximum absorption wavelength shifted from 444 nm to 468 nm by UV-Visible spectrophotometry
Outline: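 UV-vis spectra recorded from 200 to 600 nm on a multimode reader. Metals tested as CuCl2, FeSO4, ZnCl2 and AlCl3.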

[6] = Acute toxicity in KM mouse assessed as abnormal behavior upto 1000 mg/kg, po administered as single dose measured for 14 days; assay type: organism-based; settings: in vivo, 336 h, time 14 day
Outline: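 Kunming mice, n = 10 per group, fasted overnight with free access to water, given one oral dose of 67.5, 125, 250, 500 or 1000 mg/kg. Housed on a 12 h light/dark cycle at 20–22 °C, 40–70% relative humidity. Abnormal behaviour and mortality observed continuously for the first 4 h, intermittently over the next 24 h, then occasionally to 14 days.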

[7] = molecular target: Acetylcholinesterase (Electrophorus electricus) (UniProt O42275); experiment: Mixed type inhibition of electric eel AChE assessed as increase in Km by reciprocal Lineweaver-Burk plot analysis; settings: dose 0.5-2 µM

CCN(CCCCOc1ccc(C(=O)/C=C/c2ccc(N(C)C)cc2)c(O)c1)Cc1ccccc1N(C)C
Activity [1]: >50 µM | Papp [2]: 13.4 ×10⁻⁶ cm/s | IC50 [3]: 18.4 µM | inhibition [4]: Active | Activity [5]: Active | Activity [6]: Non-Toxic | inhibition [7]: Active

Reference: ChEMBL document CHEMBL4813970, “Design, synthesis and evaluation of novel dimethylamino chalcone-O-alkylamines derivatives as potential multifunctional agents against Alzheimer's disease” (Eur J Med Chem, 2021)
